Results: ChEMBL document CHEMBL2311256, “Design and synthesis of biaryl aryl stilbenes/ethylenes as antimicrotubule agents” (Eur J Med Chem, 2013)
pIC50: −log10 of the molar value. The source made the active and inactive calls. No cut-off for these calls is given here.

Assays:
HeLa [1] = assay: Induction of cyclin B1 expression in human HeLa cells at 1 uM after 24 hrs by immunoblotting; type: functional, cell-based
In short: (§1)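 HeLa seeded at 1 × 10^5 cells/well and treated 24 h. Cells washed with PBS, lysed in 1X SDS sample buffer, run on SDS-PAGE and transferred to nitrocellulose. Blots probed with anti-cyclin B1 (1:1500) and HRP goat anti-rabbit secondary (1:5000), detected by enhanced chemiluminescence.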

Tubulin (Homo sapiens) [2] = molecular target: T1, Tubulin (Homo sapiens) (UniProt P68371+Q9H4B7+P0DPH7+P68366+Q13509+Q71U36+P04350+Q3ZCM7+P07437+P68363+Q9BQE3+Q6PEY2+Q13885+Q9BVA1+Q9BUF5); assay: Inhibition of tubulin polymerization in human HeLa cells assessed as tubulin polymerized fraction at 1 uM after 24 hrs by immunohistochemistry analysis; type: cell-based
HeLa [3] = assay: Cytotoxicity against human HeLa cells after 48 hrs by MTT assay; type: functional, cell-based
In short: (§2)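 Cells given 24 h settling, then 48 h continuous exposure to 1, 10, 100 and 1000 µM in triplicate wells. A549, SK-N-SH and HeLa grown in DMEM with 10% FBS; DU145 in MEM with non-essential amino acids, 1 mM pyruvate, insulin and 10% FBS; all at 37 °C, 5% CO2. Read-out was MTT (60 min, 37 °C), DMSO elution, 560 nm. IC50 = 50% absorbance reduction versus control, mean ± SD of three experiments.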

Bos taurus = species: Bos taurus; assay: Inhibition of bovine brain tubulin polymerization at 5 uM by fluorescence assay
SK-N-SH = assay: Cytotoxicity against human SK-N-SH cells after 48 hrs by MTT assay; type: functional, cell-based; in short: as §2
DU-145 = assay: Cytotoxicity against human DU145 cells after 48 hrs by MTT assay; type: functional, cell-based; conditions: DU-145, 48 h; in short: as §2
A549 = assay: Cytotoxicity against human A549 cells after 48 hrs by MTT assay; type: functional, cell-based; conditions: A549, 48 h; in short: as §2
HeLa [4] = assay: Antimitotic activity in human HeLa cells assessed as accumulation at G2/M phase at 10 uM after 24 hrs by flow cytometry analysis (reference value: 19.4%); type: functional
In short: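 Cells treated 24 h at 10 µM, trypsin-EDTA harvested, fixed in ice-cold 70% ethanol at 4 °C for 30 min, then stained 30 min in propidium iodide (0.2 mg) plus RNase A (2 mg) per 1 mL. DNA content of 20,000 events measured by flow cytometry, and the percentage of cells in G2/M quantified against untreated and DMSO controls.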

[5] = Inhibition of bovine brain tubulin polymerization by fluorescence assay; design: species or system Bos taurus
HeLa [6] = assay: Induction of cyclin B1 expression in human HeLa cells at 10 uM after 24 hrs by immunoblotting; type: functional, cell-based; in short: as §1
Tubulin (Homo sapiens) [7] = molecular target: T1, Tubulin (Homo sapiens); assay: Inhibition of tubulin polymerization in human HeLa cells assessed as tubulin cytoskeleton at 10 uM after 24 hrs by immunohistochemistry analysis; type: cell-based
In short: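 HeLa on coverslips treated 24 h at 10 µM, then fixed in 3.5% formaldehyde/PBS for 10 min and permeabilized with 0.5% Triton X-100/0.05% Tween-20. Blocked in 2% BSA, stained with anti-tubulin (1:200, 4 h, RT) and FITC anti-mouse secondary (1:500, 1 h), DAPI counterstain. Imaged by fluorescence microscopy; five fields of view.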

Tubulin (Homo sapiens) [8] = molecular target: T1, Tubulin (Homo sapiens); assay: Inhibition of tubulin polymerization in human HeLa cells assessed as tubulin soluble fraction at 10 uM after 24 hrs by immunohistochemistry analysis; type: cell-based
Tubulin (Homo sapiens) [9] = molecular target: T1, Tubulin (Homo sapiens); conditions: HeLa, 1 uM

Row | SMILES | Activity (HeLa [1]) | inhibition (Tubulin (Homo sapiens) [2]) | pIC50 (HeLa [3]) | inhibition (Bos taurus) [%] | pIC50 (SK-N-SH) | pIC50 (DU-145) | pIC50 (A549) | Activity (HeLa [4]) [%] | pIC50 [5] | Activity (HeLa [6]) | inhibition (Tubulin (Homo sapiens) [7]) | inhibition (Tubulin (Homo sapiens) [8]) | inhibition (Tubulin (Homo sapiens) [9])
1 | CC(=O)O[C@H]1C(=O)[C@@]2(C)[C@H]([C@H](OC(=O)c3ccccc3)[C@]3(O)C[C@H](OC(=O)[C@H](O)[C@@H](NC(=O)c4ccccc4)c4ccccc4)C(C)=C1C3(C)C)[C@]1(OC(C)=O)CO[C@@H]1C[C@@H]2O | Active | Active | – | – | – | – | – | – | – | – | – | – | –
2 | C=C(c1ccc(Cl)cc1)c1cc(OC)c(OC)c(OC)c1-c1ccccc1 | – | – | 4.47 | 51 | 4.60 | 4.54 | 4.40 | – | – | – | – | – | –
3 | COc1ccc(/C=C/c2cc(OC)c(OC)c(OC)c2-c2ccc(OC)cc2)cc1 | – | – | 4.72 | 20 | 4.44 | 4.47 | 4.46 | – | – | – | – | – | –
4 | COc1ccc(/C=C/c2cc(OC)c(OC)c(OC)c2-c2ccc(F)c(F)c2)cc1 | – | – | 5.04 | 55 | 5.16 | 5.12 | 5.12 | 71.16 | 5.04 | Active | Active | – | –
5 | C=C(c1ccc(OC)cc1)c1cc(OC)c(OC)c(OC)c1-c1ccc2ccccc2c1 | – | – | 4.46 | 21 | 5.22 | 4.34 | 4.82 | – | – | – | – | – | –
6 | COc1ccc(/C=C/c2cc(OC)c(OC)c(OC)c2-c2ccccc2)cc1 | – | – | 4.59 | 22 | 4.96 | 4.29 | 4.44 | – | – | – | – | – | –
7 | C=C(c1ccc(OC)cc1)c1cc(OC)c(OC)c(OC)c1-c1ccccc1 | – | – | 4.96 | 49 | 4.51 | 5.10 | 4.66 | – | – | – | – | – | –
8 | COc1ccc(/C=C/c2cc(OC)c(OC)c(OC)c2-c2ccc(Cl)cc2)cc1 | – | – | 4.31 | 26 | 4.82 | 4.46 | 4.52 | – | – | – | – | – | –
9 | C=C(c1ccc(OC)cc1)c1cc(OC)c(OC)c(OC)c1-c1ccc2c(c1)OCO2 | – | – | 5.27 | 56 | 5.21 | 5.22 | 5.30 | 73 | 5.07 | Active | Active | Active | –
10 | C=C(c1ccc(OC)cc1)c1cc(OC)c(OC)c(OC)c1-c1ccc(OC)cc1 | – | – | 4.14 | 40 | 4.12 | 4.43 | 4.85 | – | – | – | – | – | –
11 | C=C(c1ccccc1)c1cc(OC)c(OC)c(OC)c1-c1ccccc1 | – | – | 4.38 | 40 | 4.47 | 4.44 | 4.77 | – | – | – | – | – | –
12 | C=C(c1ccc(OC)cc1)c1cc(OC)c(OC)c(OC)c1-c1ccc(C(C)(C)C)cc1 | – | – | 4.41 | 23 | 4.62 | 4.41 | 4.57 | – | – | – | – | – | –
13 | COc1ccc(/C=C/c2cc(OC)c(OC)c(OC)c2-c2ccc(OC)c(OC)c2)cc1 | – | – | 4.35 | 33 | 4.38 | 4.47 | 4.55 | – | – | – | – | – | –
14 | COc1ccc(/C=C/c2cc(OC)c(OC)c(OC)c2-c2ccc3ccccc3c2)cc1 | – | – | 4.89 | 50 | 4.80 | 4.49 | 4.85 | – | – | – | – | – | –
15 | COC(=O)Nc1nc2cc(C(=O)c3cccs3)ccc2[nH]1 | – | – | – | – | – | – | – | – | – | – | – | – | Active
16 | COc1ccc(/C=C/c2cc(OC)c(OC)c(OC)c2-c2ccc(F)c(C)c2)cc1 | – | – | 4.77 | 48 | 4.72 | 4.64 | 4.74 | – | – | – | – | – | –
17 | COc1cc(/C=C/c2ccccc2)c(-c2ccccc2)c(OC)c1OC | – | – | 4.05 | 41 | 4.20 | 4.09 | 4.10 | – | – | – | – | – | –
18 | COc1cc(/C=C/c2ccc(C)cc2)c(-c2ccccc2)c(OC)c1OC | – | – | 4.35 | 47 | 4.51 | 4.00 | 4.27 | – | – | – | – | – | –
19 | C=C(c1ccc(C)cc1)c1cc(OC)c(OC)c(OC)c1-c1ccccc1 | – | – | 4.55 | 32 | 4.51 | 4.55 | 4.46 | – | – | – | – | – | –
20 | C=C(c1ccc(C(F)(F)F)cc1)c1cc(OC)c(OC)c(OC)c1-c1ccccc1 | – | – | 4.49 | 49 | 4.89 | 4.51 | 4.32 | – | – | – | – | – | –
21 | C=C(c1ccc(OC)cc1)c1cc(OC)c(OC)c(OC)c1-c1ccc(Cl)cc1 | – | – | 4.52 | 40 | 4.82 | 4.48 | 4.54 | – | – | – | – | – | –
22 | COc1ccc(/C=C/c2cc(OC)c(OC)c(OC)c2-c2ccc3c(c2)OCO3)cc1 | – | – | 5.06 | 62 | 5.10 | 5.14 | 5.20 | 73.02 | 5.17 | Active | Active | Active | –
23 | C=C(c1ccc(OC)cc1)c1cc(OC)c(OC)c(OC)c1-c1ccc(F)c(F)c1 | – | – | 5.23 | 53 | 5.12 | 5.17 | 5.19 | 70.02 | 4.95 | Active | Active | – | –
24 | COc1ccc(/C=C/c2cc(OC)c(OC)c(OC)c2-c2ccc(C(C)(C)C)cc2)cc1 | – | – | 4.55 | 33 | 4.52 | 4.35 | 4.49 | – | – | – | – | – | –
